# Assay results as given in ChEMBL document CHEMBL1156144, “Biaryl ethers as novel non-nucleoside reverse transcriptase inhibitors with improved potency against key mutant viruses” (J Med Chem, 2009).
# Legend:
# [1] = test system: Human immunodeficiency virus; experiment: Antiviral activity against HIV with reverse transcriptase K103N/G190A double mutant assessed as inhibition of viral replication; type: functional, organism-based; conditions: Human immunodeficiency virus 1
# [2] = Inhibition of RNA-dependent DNA polymerase activity of wild type HIV reverse transcriptase assessed as BrdU incorporation by standard ECL assay; set-up: species or system Human immunodeficiency virus
# Summary of the method: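 Purified recombinant wild-type RT polymerase activity was measured using a 500-nt heteropolymeric RNA template and a biotinylated DNA primer. BrdU incorporation was detected with a ruthenylated anti-BrdU antibody by electrochemiluminescence. Ki is the geometric mean of at least two determinations, each within 25% of the mean.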
# [3] = Oral bioavailability in Beagle dog at 1 mg/kg; type: ADME, organism-based, Canis lupus familiaris; conditions: in vivo
# [4] = test system: Human immunodeficiency virus; experiment: Antiviral activity against wild type HIV H9-3B infected in human MT2 cells assessed as inhibition of viral replication measuring p24 level after 3 days in presence of 10% fetal bovine serum; type: functional; conditions: Human immunodeficiency virus 1, MT2, Serum; read-out: CIC95
# Summary of the method: (§1)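 Multiple-cycle spread assay in MT2 cells with wild-type H9IIIB virus. Cells were infected overnight at moi ≈ 0.01 without compound, washed, then cultured 3 days across varying compound concentrations in RPMI 1640 with 10% FBS or 50% NHS. p24 was measured in supernatants. CIC95 is the lowest concentration inhibiting replication ≥95%, as the geometric mean of ≥2 determinations.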
# [5] = target: Cytochrome P450 3A4 (Homo sapiens, UniProt P08684); experiment: Inhibition of CYP3A4; type: ADME
# [6] = test system: Rhesus monkey; experiment: AUC in rhesus monkey at 5 mg/kg, po; type: ADME, organism-based, Macaca mulatta, Plasma; set-up: dose 5 mg/kg, route oral; conditions: in vivo
# [7] = test system: Human immunodeficiency virus; experiment: Antiviral activity against HIV with reverse transcriptase K103N mutant assessed as inhibition of viral replication; type: functional, organism-based; conditions: Human immunodeficiency virus 1
# [8] = test system: Rattus norvegicus; experiment: AUC in Sprague-Dawley rat at 10 mg/kg, po; type: ADME, organism-based, Plasma; set-up: dose 10 mg/kg, route oral; conditions: in vivo
# [9] = test system: Human immunodeficiency virus; experiment: Antiviral activity against wild type HIV H9-3B infected in human MT2 cells assessed as inhibition of viral replication measuring p24 level after 3 days in presence of 50% normal human serum; type: functional; conditions: Human immunodeficiency virus 1, H9-3B, 72 h, read-out: CIC95; summary of the method: as §1
# [10] = Volume of distribution in Sprague-Dawley rat at 2 mg/kg, iv; type: ADME, organism-based; set-up: dose 2 mg/kg, route intravenous; conditions: in vivo
# [11] = test system: Human immunodeficiency virus; experiment: Antiviral activity against HIV with reverse transcriptase Y181C mutant infected in human MT2 cells assessed as inhibition of viral replication measuring p24 level after 3 days in presence of 10% fetal bovine serum; type: functional; conditions: Human immunodeficiency virus 1, MT2, Serum, 72 h; read-out: CIC95
# Summary of the method: (§2)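 Multiple-cycle replication (Spread) assay in MT2 cells with H9IIIB-background mutant virus. Cells were infected overnight at moi ≈ 0.01 without compound, washed, then cultured 3 days across a range of compound concentrations in medium with 10% FBS. p24 was measured in supernatants. CIC95 is the lowest concentration inhibiting replication by ≥95%, reported as the geometric mean of ≥2 determinations.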
# [12] = Half life in Beagle dog at 0.5 mg/kg, iv; type: ADME, organism-based, Canis lupus familiaris; set-up: dose 0.5 mg/kg, route intravenous; conditions: in vivo
# [13] = test system: Human immunodeficiency virus; experiment: Antiviral activity against HIV with reverse transcriptase V106A/G190A/F227L mutant assessed as inhibition of viral replication; type: functional, organism-based; conditions: Human immunodeficiency virus 1
# [14] = test system: Canis familiaris; experiment: AUC in Beagle dog at 1 mg/kg, po; type: ADME, organism-based, Canis lupus familiaris, Plasma; set-up: dose 1 mg/kg, route oral; conditions: in vivo
# [15] = test system: Human immunodeficiency virus; experiment: Antiviral activity against HIV with reverse transcriptase CNDO mutant assessed as inhibition of viral replication; type: functional, organism-based; conditions: Human immunodeficiency virus 1
# [16] = test system: Human immunodeficiency virus; experiment: Antiviral activity against HIV with reverse transcriptase K103N mutant infected in human MT2 cells assessed as inhibition of viral replication measuring p24 level after 3 days in presence of 10% fetal bovine serum; type: functional; conditions: Human immunodeficiency virus 1, MT2, Serum, 72 h; read-out: CIC95; summary of the method: as §2
# [17] = Half life in Sprague-Dawley rat at 2 mg/kg, iv; type: ADME, organism-based; set-up: dose 2 mg/kg, route intravenous; conditions: in vivo
# [18] = test system: Rattus norvegicus; experiment: AUC in Sprague-Dawley rat at 2 mg/kg, iv; type: ADME, organism-based, Plasma; set-up: dose 2 mg/kg, route intravenous; conditions: in vivo
# [19] = test system: Canis familiaris; experiment: Cardiotoxicity in conscious cardiovascular dog assessed as electrocardiogram at 10 mg/kg, iv; type: toxicity, organism-based, Canis lupus familiaris, Heart; set-up: dose 10 mg/kg, route intravenous; conditions: in vivo
# [20] = Oral bioavailability in Sprague-Dawley rat at 10 mg/kg; type: ADME, organism-based; conditions: in vivo
# [21] = target: Cytochrome P450 2D6 (Homo sapiens, UniProt P10635); experiment: Inhibition of CYP2D6; type: ADME
# [22] = test system: Human immunodeficiency virus; experiment: Antiviral activity against HIV with reverse transcriptase G190S mutant assessed as inhibition of viral replication; type: functional, organism-based; conditions: Human immunodeficiency virus 1
# [23] = test system: Human immunodeficiency virus; experiment: Antiviral activity against HIV with reverse transcriptase G190A mutant assessed as inhibition of viral replication; type: functional, organism-based; conditions: Human immunodeficiency virus 1
# [24] = test system: Human immunodeficiency virus; experiment: Antiviral activity against HIV with reverse transcriptase Y188L mutant assessed as inhibition of viral replication; type: functional, organism-based; conditions: Human immunodeficiency virus 1
# [25] = Volume of distribution in rhesus monkey at 1 mg/kg, iv; type: ADME, organism-based, Macaca mulatta; set-up: dose 1 mg/kg, route intravenous; conditions: in vivo
# [26] = test system: Human immunodeficiency virus; experiment: Antiviral activity against HIV with reverse transcriptase K101E/Y181C/G190A mutant assessed as inhibition of viral replication; type: functional, organism-based; conditions: Human immunodeficiency virus 1
# [27] = test system: Human immunodeficiency virus; experiment: Antiviral activity against HIV with reverse transcriptase K103N/Y181C double mutant infected in human MT2 cells assessed as inhibition of viral replication measuring p24 level after 3 days in presence of 10% fetal bovine serum; type: functional; conditions: Human immunodeficiency virus 1, MT2, Serum, 72 h; read-out: CIC95; summary of the method: as §2
# [28] = Volume of distribution in Beagle dog at 0.5 mg/kg, iv; type: ADME, organism-based, Canis lupus familiaris; set-up: dose 0.5 mg/kg, route intravenous; conditions: in vivo
# [29] = Half life in rhesus monkey at 1 mg/kg, iv; type: ADME, organism-based, Macaca mulatta; set-up: dose 1 mg/kg, route intravenous; conditions: in vivo
# [30] = Clearance in Beagle dog at 0.5 mg/kg, iv; type: ADME, organism-based, Canis lupus familiaris; set-up: dose 0.5 mg/kg, route intravenous; conditions: in vivo
# [31] = target: Human immunodeficiency virus type 1 reverse transcriptase (Human immunodeficiency virus 1, UniProt Q72547, K103N); experiment: Inhibition of RNA-dependent DNA polymerase activity of recombinant HIV reverse transcriptase K103N mutant assessed as BrdU incorporation by standard ECL assay
# [32] = Clearance in Sprague-Dawley rat at 2 mg/kg, iv; type: ADME, organism-based; set-up: dose 2 mg/kg, route intravenous; conditions: in vivo
# [33] = test system: Canis familiaris; experiment: Cardiotoxicity in conscious cardiovascular dog assessed as mean arterial pressure at 10 mg/kg, iv; type: toxicity, organism-based, Canis lupus familiaris, Heart; set-up: dose 10 mg/kg, route intravenous; conditions: in vivo
# [34] = test system: Human immunodeficiency virus; experiment: Antiviral activity against HIV with reverse transcriptase K103N/Y181C/G190A mutant assessed as inhibition of viral replication; type: functional, organism-based; conditions: Human immunodeficiency virus 1
# [35] = Clearance in rhesus monkey at 1 mg/kg, iv; type: ADME, organism-based, Macaca mulatta; set-up: dose 1 mg/kg, route intravenous; conditions: in vivo
# [36] = Oral bioavailability in rhesus monkey at 5 mg/kg; conditions: in vivo
# [37] = test system: Human immunodeficiency virus; experiment: Antiviral activity against HIV with reverse transcriptase MDRC4 mutant assessed as inhibition of viral replication; type: functional, organism-based; conditions: Human immunodeficiency virus 1
# [38] = Plasma concentration in rat at 100 mg/kg, po after 24 hrs; type: ADME, organism-based; set-up: dose 100 mg/kg, route oral
# [39] = test system: Canis familiaris; experiment: Cardiotoxicity in conscious cardiovascular dog assessed as heart rate at 10 mg/kg, iv; type: toxicity, organism-based, Canis lupus familiaris; set-up: dose 10 mg/kg, route intravenous; conditions: in vivo
# [40] = test system: Human immunodeficiency virus; experiment: Antiviral activity against HIV with reverse transcriptase K103N/Y181C double mutant assessed as inhibition of viral replication; type: functional, organism-based; conditions: Human immunodeficiency virus 1
# [41] = test system: Human immunodeficiency virus; experiment: Antiviral activity against HIV with reverse transcriptase K103N/P225H double mutant assessed as inhibition of viral replication; type: functional, organism-based; conditions: Human immunodeficiency virus 1
# [42] = test system: Human immunodeficiency virus; experiment: Antiviral activity against HIV with reverse transcriptase L100I mutant assessed as inhibition of viral replication; type: functional, organism-based; conditions: Human immunodeficiency virus 1
# [43] = test system: Human immunodeficiency virus; experiment: Antiviral activity against HIV with reverse transcriptase L100I/K103N double mutant assessed as inhibition of viral replication; type: functional, organism-based; conditions: Human immunodeficiency virus 1
# [44] = test system: Human immunodeficiency virus; experiment: Antiviral activity against HIV with reverse transcriptase Y181C/G190A double mutant assessed as inhibition of viral replication; type: functional, organism-based; conditions: Human immunodeficiency virus 1
# [45] = test system: Human immunodeficiency virus; experiment: Antiviral activity against HIV with reverse transcriptase Y181C mutant assessed as inhibition of viral replication; type: functional, organism-based; conditions: Human immunodeficiency virus 1
# [46] = test system: Human immunodeficiency virus; experiment: Antiviral activity against HIV with reverse transcriptase K101E/G190A double mutant assessed as inhibition of viral replication; type: functional, organism-based; conditions: Human immunodeficiency virus 1
# Sequence of Cytochrome P450 3A4 (P08684 whole entry): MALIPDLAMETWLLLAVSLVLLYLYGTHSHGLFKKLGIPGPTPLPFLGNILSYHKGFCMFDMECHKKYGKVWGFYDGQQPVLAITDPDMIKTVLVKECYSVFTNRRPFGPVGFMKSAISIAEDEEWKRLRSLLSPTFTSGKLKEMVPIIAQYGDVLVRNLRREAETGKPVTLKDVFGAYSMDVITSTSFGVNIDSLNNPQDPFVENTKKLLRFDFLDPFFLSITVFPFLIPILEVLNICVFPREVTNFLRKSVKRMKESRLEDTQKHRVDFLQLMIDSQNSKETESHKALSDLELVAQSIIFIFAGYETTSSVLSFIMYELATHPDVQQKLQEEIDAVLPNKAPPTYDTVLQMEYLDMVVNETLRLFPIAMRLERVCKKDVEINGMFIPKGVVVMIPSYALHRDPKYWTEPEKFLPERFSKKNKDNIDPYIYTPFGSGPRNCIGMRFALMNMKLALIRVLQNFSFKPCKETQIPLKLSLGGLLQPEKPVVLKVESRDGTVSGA
# Sequence of Cytochrome P450 2D6 (P10635 whole entry): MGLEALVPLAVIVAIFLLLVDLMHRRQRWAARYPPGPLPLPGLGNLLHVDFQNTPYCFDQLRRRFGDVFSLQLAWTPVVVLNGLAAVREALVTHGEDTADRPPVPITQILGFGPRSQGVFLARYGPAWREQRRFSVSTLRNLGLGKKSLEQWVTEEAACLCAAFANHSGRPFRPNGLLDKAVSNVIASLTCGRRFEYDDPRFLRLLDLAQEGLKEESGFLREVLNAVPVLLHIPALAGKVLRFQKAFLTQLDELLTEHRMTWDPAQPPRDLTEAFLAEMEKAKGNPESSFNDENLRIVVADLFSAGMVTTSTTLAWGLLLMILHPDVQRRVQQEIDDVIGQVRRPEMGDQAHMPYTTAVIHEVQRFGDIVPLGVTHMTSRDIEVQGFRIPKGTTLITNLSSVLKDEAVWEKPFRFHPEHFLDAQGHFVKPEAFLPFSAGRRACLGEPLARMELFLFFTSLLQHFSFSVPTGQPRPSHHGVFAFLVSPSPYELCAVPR
smiles,measurement,setting,value
N#Cc1cc(Cl)cc(Oc2cc(OCc3n[nH]c4nc(N)ccc34)cc(F)c2Cl)c1,IC50,[1],9.6 nM
same,Ki,[2],0.1 nM
same,bioavailability,[3],63%
same,IC95,[4],8 nM
same,IC50,[5],4400 nM
same,AUC,[6],1.7 µM
same,IC50,[7],3.3 nM
same,AUC,[8],18 µM
same,IC95,[9],69 nM
same,Vd,[10],3.5 L/kg
same,IC95,[11],14 nM
same,half-life,[12],7 h
same,IC50,[13],> 1000 nM
same,AUC,[14],6 µM
same,IC50,[15],1.1 nM
same,IC95,[16],18 nM
same,half-life,[17],4.6 h
same,AUC,[18],7.4 µM
same,Activity,[19],Non-toxic
same,bioavailability,[20],49%
same,IC50,[21],47400 nM
same,IC50,[22],37.3 nM
same,IC50,[23],2 nM
same,IC50,[24],326 nM
same,Vd,[25],3.6 L/kg
same,IC50,[26],19.2 nM
same,IC95,[27],62 nM
same,Vd,[28],2.3 L/kg
same,half-life,[29],4.2 h
same,clearance,[30],4 mL/min/kg
same,Ki,[31],0.4 nM
same,clearance,[32],10 mL/min/kg
same,Activity,[33],Non-toxic
same,IC50,[34],84.3 nM
same,clearance,[35],15 mL/min/kg
same,bioavailability,[36],13%
same,IC50,[37],6.4 nM
same,AUC at 24 h,[38],180 µM·h
same,Activity,[39],Non-toxic
same,IC50,[40],184 nM
same,IC50,[41],3.3 nM
same,IC50,[42],0.6 nM
same,IC50,[43],112 nM
same,IC50,[44],4.3 nM
same,IC50,[45],2.2 nM
same,IC50,[46],3.4 nM
